Only some compounds are listed: those with a hit (about 1.9% of all), similar ones and a draw of the others.
CHRM4 antagonist = human M4 muscarinic receptor antagonists, primary screen, CHO cells, Fluo-8 calcium fluorescence. Muscarinic acetylcholine receptor M4 (Homo sapiens), P08173. CHO-hM4 cells, ACh EC80. inhibition, % at 3 µM. actives 0.73% (n = 360,000);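 active = inhibition above its plate's cutoff, the mean inhibition of sample wells plus 3 SD, cut at about 27% in these data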
CHRM4 PAM = human M4 muscarinic receptor positive allosteric modulators, primary screen, CHO-K1 cells, Fluo-8 calcium fluorescence. actives 0.4% (n = 360,000). CHO-K1 hM4/Gqi5, ACh EC20; 0% = ACh EC20, 100% = maximal ACh. Muscarinic acetylcholine receptor M4 (Homo sapiens), P08173. AID 624126, 2012. activation, % at 3 µM;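 active = activation above its plate's cutoff, the mean activation of sample wells plus 3 SD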
M5 PAM = human M5 muscarinic receptor positive allosteric modulators, primary screen, CHO-K1 cells, Fluo-8 calcium fluorescence. Muscarinic acetylcholine receptor M5 (Homo sapiens), P08912. activation, % at 3 µM. CHO-K1 hM5, ACh EC20 PAM; 0% = ACh EC20, 100% = ACh EC100. AID 624038, 2012. actives 0.3% (n = 360,000);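 active = activation above the run cutoff, the mean activation of all test compounds plus 3 SD, cut at about 18% in these data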
Target sequence (P08912 whole entry, looked up): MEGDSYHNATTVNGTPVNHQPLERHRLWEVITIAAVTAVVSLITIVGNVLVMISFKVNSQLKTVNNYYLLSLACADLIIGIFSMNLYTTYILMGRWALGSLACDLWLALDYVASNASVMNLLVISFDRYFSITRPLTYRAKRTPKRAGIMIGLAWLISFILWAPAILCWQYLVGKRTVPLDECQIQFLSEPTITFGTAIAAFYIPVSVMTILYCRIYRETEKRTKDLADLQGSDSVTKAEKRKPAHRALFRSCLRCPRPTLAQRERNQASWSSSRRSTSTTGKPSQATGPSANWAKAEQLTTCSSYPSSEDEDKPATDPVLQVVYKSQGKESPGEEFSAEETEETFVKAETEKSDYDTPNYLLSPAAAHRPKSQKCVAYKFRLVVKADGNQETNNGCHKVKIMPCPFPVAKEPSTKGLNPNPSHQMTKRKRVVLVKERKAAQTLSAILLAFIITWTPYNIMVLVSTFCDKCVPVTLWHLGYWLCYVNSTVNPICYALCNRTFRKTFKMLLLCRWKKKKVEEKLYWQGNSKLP
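System: CHO-K1 hM5 cells. Reagent: acetylcholine, EC20 level. Compound dosing: single dose, 3 µM nominal final test concentration. Timing: Post-acetylcholine fluorescence recording 140 s. Detection: Fluo-8 calcium fluorescence. Read-out: % activation, ACh-normalized. Benchmarks: ACh EC20 and EC100 wells. Repeats: singlicate, one well per test compound.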
CHRM5 agonist = human M5 muscarinic receptor agonists, primary screen, CHO-K1 cells, Fluo-8 calcium fluorescence; Muscarinic acetylcholine receptor M5 (Homo sapiens), P08912; CHO-K1 hM5 cells; 0% DMSO wells, 100% maximal acetylcholine response; activation, % at 3 µM; actives 0.19% (n = 360,000);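 active = activation above the run's mean over test compounds plus 3 SD, cut at about 23% in these data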;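 also: signal is peak over basal fluorescence ratio across the kinetic read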
M5 antag = human M5 muscarinic receptor antagonists, primary screen, CHO cells, Fluo-8 calcium fluorescence. Muscarinic acetylcholine receptor M5 (Homo sapiens), P08912. AID 624040, 2012. actives 0.59% (n = 360,000). inhibition, % at 3 µM. CHO-hM5 cells, ACh EC80;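 active = inhibition above a per-plate cutoff, the mean of that plate's test compounds plus 3 SD, cut at about 27% in these data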
CHRM4 agonist = human M4 muscarinic receptor agonists, primary screen, CHO-K1 cells, Fluo-8 calcium fluorescence; CHO-K1 hM4/Gqi5; vehicle 0%, full acetylcholine response 100%; activation, % at 3 µM; AID 624127, 2012; actives 0.14% (n = 360,000); Muscarinic acetylcholine receptor M4 (Homo sapiens), P08173;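 active = activation above the run mean over all test wells plus 3 SD, cut at about 32% in these data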;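 also: peak over basal fluorescence ratio per well then scaled between controls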
Hits are given with their value; . = inactive.

SMILES | CHRM4 antagonist | CHRM4 PAM | M5 PAM | CHRM5 agonist | M5 antag | CHRM4 agonist
COc1ccc(-n2c(C)nc3ccccc3c2=O)c([N+](=O)[O-])c1 | . | . | . | . | . | .
COc1ccc(-n2c(O)c(/C=C/C=Nc3ccccc3)c(=O)[nH]c2=O)cc1 | . | . | . | 24.2 | . | .
Cc1cc(-c2ccccc2)cc(-c2ccccc2)[n+]1CCc1ccccc1 | 37.8 | . | . | . | . | .
CC(C)(C)P(=O)(N1CCOCC1)N1CCOCC1 | . | . | . | . | . | .
Cc1ccc2nsnc2c1-n1c(C)nc2ccccc2c1=O | . | 29.7 | . | . | . | .
COc1ccc2nc(-c3ccc(CN4CCC(n5c(=O)[nH]c6ccccc65)CC4)cc3)c(-c3ccccc3)nc2c1 | . | . | . | . | . | .
Oc1ccc(-[n+]2c(-c3ccccc3)cc(-c3ccccc3)cc2-c2ccccc2)cc1 | 54.2 | . | . | . | . | .
C=C1N2CCC(CC2)C1(O)c1ccc(C)c(C)c1 (stereo not drawn) | . | . | . | . | 33.4 | .
CCN(CC)CCCC(C)N=C(c1ccccc1)c1c(O)n(C)c(=O)n(C)c1=O (stereo not drawn) | . | . | . | . | . | .
CCN(CC)C(=O)c1ccc(NC(=O)c2cn(-c3ccccc3)nc2-c2ccc(OC)cc2)cc1 | . | . | . | . | 28.1 | .
Cc1ccc(-c2nc3ccccc3c(=O)n2-c2cccc(O)c2)cc1 | . | . | . | . | . | .
Cc1cc2c(cc1C)NP(=S)(c1ccccc1)N2 | . | . | . | . | . | .
CC1CCCN(c2ccc(C(=O)N3CCC4(CC3)OCCO4)cc2[N+](=O)[O-])C1 (stereo not drawn) | . | . | . | . | . | .
O=c1[nH]c(=O)n(-c2ccccc2)c(O)c1/C=C/C=Nc1ccccc1 | . | . | . | . | . | .
S=C=Nc1cccc(C2(N3CCCCC3)CCCCC2)c1 | . | . | . | . | 27.5 | .
O=c1[nH]c2ccccc2n1C1CCN(Cc2ccc(-c3nc4ccc(F)cc4nc3-c3ccccc3)cc2)CC1 | . | . | . | . | . | .
CCC(c1nnnn1Cc1ccccc1)N1CCC(n2c(=O)[nH]c3ccccc32)CC1 (stereo not drawn) | 26.8 | . | . | . | . | .
N#CC(CCN1CCOCC1)(c1ccccc1)c1ccccc1 | . | . | . | . | 27.5 | .
COC1C(C)OC(OC2CC(C)(O)Cc3cc4c(c(O)c32)C(=O)c2c(O)cc3c(c2C4=O)OC2OC3(C)C(O)C(N(C)C)C2O)C(OC)C1(C)OC (stereo not drawn) | . | . | . | 30.1 | . | .
CC(C)[N+](C)(CCC(C(N)=O)(c1ccccc1)c1ccccc1)C(C)C | 99.7 | . | . | . | 98.7 | .
CCCCCCNc1nc(OC)nc(N2CC3CC(C2)c2cccc(=O)n2C3)n1 (stereo not drawn) | . | . | . | . | . | .
O=[N+]([O-])c1ccc(-[n+]2c(-c3ccccc3)cc(-c3ccccc3)cc2-c2ccccc2)cc1 | 39.6 | . | . | . | . | .
C[C@]12C[C@H](O)[C@@H](O)C[C@@H]1CC[C@@H]1[C@@H]2CC[C@]2(C)C(=O)CC[C@@H]12 | . | . | . | . | . | .
CCOC(=O)C1CCCN(c2ccc([N+](=O)[O-])c3nonc23)C1 (stereo not drawn) | 52.6 | . | . | 184.7 | 52.3 | 314.2
COc1ccc(CCNC(=O)c2c(N)n(CCN3CCOCC3)c3nc4ccccc4nc23)cc1OC | . | . | . | . | 34.5 | .
SMILES | CHRM4 antagonist | CHRM4 PAM | M5 PAM | CHRM5 agonist | M5 antag | CHRM4 agonist
c1ccc(C2(N3CCCCC3)CCCCC2)cc1 | . | . | . | . | . | .
CCN(CC)CCC(=O)O[C@H]1CC[C@]2(C)C3CC[C@@]4(C)C(CC[C@]4(C)O)C3CC[C@H]2C1 (stereo partly drawn) | 27.7 | . | . | . | . | .
CC(Cc1ccccc1)N(C)CC1C(=O)C2CCC1C2 (stereo not drawn) | . | . | . | . | . | .
C[CH2][Hg][S]c1ccccc1C(=O)O | 35.9 | 33.4 | . | . | . | .
CCCCn1nnnc1C(CCc1ccccc1)N1CCC(n2c(=O)[nH]c3ccccc32)CC1 (stereo not drawn) | . | . | . | . | . | .
CC(C)COC(=O)c1ccccc1C(=O)OCC(C)C | . | . | . | . | . | .
CCC(=O)C(CCN1CCOCC1)(c1ccccc1)c1ccccc1 | . | . | . | . | . | .
COc1ccc(-c2nc3ccccc3c(=O)o2)cc1 | . | . | . | . | . | .
C[C@H]1CC[C@@H]2N(C1)C[C@H]1[C@@H]3C[C@H]4[C@@H](CC(=O)[C@H]5C[C@@H](O)CC[C@@]54C)[C@@H]3CC[C@H]1[C@]2(C)O | 84.5 | . | . | . | . | .
O=C(NCC1=C(c2ccc3ccccc3c2)C[C@@H]2CC[C@H]1N2Cc1ccco1)c1nccs1 | . | . | . | . | . | .
CC(=O)O[C@H]1CC[C@@]2(C)[C@H](C1)C(=O)C[C@H]1[C@@H]3CC[C@@H]4[C@@H](CN5C[C@@H](C)CC[C@H]5[C@@]4(C)O)[C@@H]3C[C@@H]12 | 65.1 | . | . | . | . | .
Cc1ccc2nc(-c3ccc(CN4CCC(n5c(=O)[nH]c6ccccc65)CC4)cc3)c(-c3ccccc3)nc2c1 | . | . | . | 26.8 | . | .
O=P(Oc1ccccc1)(N1CCOCC1)N1CCOCC1 | . | 15.5 | . | . | . | .
CC12CCC(=O)C=C1CC(N1CC1)C1C2CCC2(C)C(O)CCC12 (stereo not drawn) | . | . | . | . | . | .
Clc1ccc(C[n+]2c(-c3ccccc3)cc(-c3ccccc3)cc2-c2ccccc2)cc1 | 30.8 | . | . | . | . | .
O=c1[nH]c2ccccc2n1C1CCN(Cc2ccc(-c3nc4ccccc4nc3-c3ccccc3)cc2)CC1 | . | . | . | 32.5 | . | .
O=c1[nH]c(=O)n(C2CCCCC2)c(O)c1/C=C/C=Nc1ccccc1 | . | . | . | 28.0 | . | .
Cc1nc2ccccc2c(=O)n1-c1cccc(O)c1 | . | 17.2 | . | . | . | .
C[C@]12CC[C@H](O)CC1C(=O)CC1C2CC[C@@]2(C)C1CC[C@@H]2O (stereo partly drawn) | . | . | . | . | . | .

Compound activity: PubChem, The Scripps Research Institute Molecular Screening Center
